# Reference: ChEMBL document CHEMBL3871280, “Bis(N-amidinohydrazones) and N-(amidino)-N'-aryl-bishydrazones: New classes of antibacterial/antifungal agents” (Bioorg Med Chem, 2017)
# Calls of active or inactive are those of the source. The calls are words filed in the database; no cut-off is given here.
# Tests used:
# Escherichia coli = assay: Antibacterial activity against Escherichia coli MC1061; format: functional
# In short: (§1)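 Values were set in μM and converted to μg/mL for presentation. Amikacin, ampicillin and ofloxacin served as positive controls.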
# [1] = Antifungal activity against fluconazole/itraconazole/voriconazole-resistant Candida albicans ATCC 90819; format: functional
# [2] = Antifungal activity against fluconazole/itraconazole/voriconazole-susceptible Candida albicans ATCC 2876; format: functional
# [3] = Antifungal activity against fluconazole/itraconazole/voriconazole-susceptible Candida albicans ATCC 2310; format: functional
# Pseudomonas aeruginosa [4] = assay: Antibacterial activity against Pseudomonas aeruginosa ATCC 27853; format: functional
# Enterococcus [5] = assay: Antibacterial activity against vancomycin-resistant Enterococcus; format: functional; in short: as §1
# [6] = test system: Mycolicibacterium smegmatis; assay: Antimycobacterial activity against Mycobacterium smegmatis MC2 155; format: functional; settings: str. MC2 155; in short: as §1
# [7] = Cytotoxicity against human A549 cells assessed as reduction in cell survival; format: toxicity, cell-based
# Enterobacter cloacae = assay: Antibacterial activity against Enterobacter cloacae ATCC 13047; format: functional; settings: subsp. cloacae ATCC 13047
# [8] = Antibacterial activity against Salmonella enterica ATCC 14028; format: functional
# Listeria monocytogenes [9] = assay: Antibacterial activity against Listeria monocytogenes ATCC 19115; format: functional
# [10] = Antifungal activity against fluconazole/itraconazole/voriconazole-resistant Candida albicans ATCC 1237; format: functional
# Klebsiella pneumoniae = assay: Antibacterial activity against Klebsiella pneumoniae ATCC 27736; format: functional
# Staphylococcus aureus [11] = assay: Antibacterial activity against methicillin-resistant Staphylococcus aureus; format: functional; in short: as §1
# Acinetobacter baumannii = assay: Antibacterial activity against Acinetobacter baumannii ATCC 19606; format: functional
# Candida albicans [12] = assay: Antifungal activity against Candida albicans ATCC 1003; format: functional
# [13] = Antifungal activity against fluconazole/itraconazole/voriconazole-resistant Candida albicans ATCC 10231; format: functional
# [14] = Cytotoxicity against human BEAS2B cells assessed as reduction in cell survival; format: toxicity, cell-based; settings: beas-2b
# [15] = Antifungal activity against fluconazole/itraconazole/voriconazole-resistant Candida albicans ATCC 64124; format: functional
# Bacillus subtilis = assay: Antibacterial activity against Bacillus subtilis 168; format: functional; settings: subsp. subtilis str. 168
# Staphylococcus aureus [16] = assay: Ratio of MIC for methicillin-resistant Staphylococcus aureus after and before 15 serial passages at 0.5 times MIC; format: functional
# In short: (§2)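 Multi-step resistance selection with serial sub-culture of bacteria at sub-inhibitory compound concentrations for 15 passages. MIC was redetermined after each passage to follow any increase over the starting value. Amikacin was run in parallel as reference.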
# Enterococcus [17] = assay: Ratio of MIC for vancomycin-resistant Enterococcus after and before 15 serial passages at 0.5 times MIC; format: functional; in short: as §2
# Listeria monocytogenes [18] = assay: Ratio of MIC for Listeria monocytogenes ATCC 19115 after and before 15 serial passages at 0.5 times MIC; format: functional; in short: as §2
# Candida albicans [19] = assay: Induction of intracellular ROS production in Candida albicans ATCC 10231 at 1 to 2 times MIC after 1 hr by DCFH-DA probe based fluorescence microscopic analysis; format: functional, cell-based
# In short: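 C. albicans ATCC 10231 was exposed for 1 h at 35 °C, with untreated cells as negative control and 1 mM H2O2 as positive control. Cells were then stained with DCFH-DA (20 μg/mL), and intracellular ROS was read by fluorescence microscopy.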
# Pseudomonas aeruginosa [20] = assay: Ratio of MIC for Pseudomonas aeruginosa ATCC 27853 after and before 15 serial passages at 0.5 times MIC; format: functional; in short: as §2
# Candida albicans [21] = assay: Ratio of MIC for Candida albicans ATCC 10231 after and before 13 serial passages at 0.5 times MIC; format: functional
# Enterococcus [22] = assay: Antibacterial activity against vancomycin-resistant Enterococcus at 0.5 times MIC after […] serial passages; format: functional; in short: as §2
# Listeria monocytogenes [23] = assay: Antibacterial activity against Listeria monocytogenes ATCC 19115 at 0.5 times MIC after […] serial passages; format: functional; in short: as §2
SMILES,MIC (Escherichia coli) [µM],MIC [1] [µM],MIC [2] [µM],MIC [3] [µM],MIC (Pseudomonas aeruginosa [4]) [µM],MIC (Enterococcus [5]) [µM],MIC [6] [µM],IC50 [7] [µg/mL],MIC (Enterobacter cloacae) [µM],MIC [8] [µM],MIC (Listeria monocytogenes [9]) [µM],MIC [10] [µM],MIC (Klebsiella pneumoniae) [µM],MIC (Staphylococcus aureus [11]) [µM],MIC (Acinetobacter baumannii) [µM],MIC (Candida albicans [12]) [µM],MIC [13] [µM],IC50 [14] [µg/mL],MIC [15] [µM],MIC (Bacillus subtilis) [µM],other results
C/C(=N\NC(=N)N)c1ccc(Cc2ccc(/C(C)=N/NC(=N)N)cc2)cc1.Cl.Cl,> 500,17.8,8.9,17.8,> 500,2,2,4.3,> 500,> 500,3.9,17.8,> 500,3.9,> 500,17.8,17.8,2.9,17.8,> 500,
Cl.N=C(N)N/N=C/c1ccc(-c2ccc(/C=N/Nc3ccc(Cl)cc3)cc2)cc1,> 500,18.3,18.3,9.1,> 500,3.9,3.9,4.9,> 500,> 500,3.9,36.5,> 500,7.8,> 500,9.1,18.3,6,36.5,> 500,
Cl.N=C(N)N/N=C/c1ccc(-c2ccc(/C=N/Nc3ccc(F)cc3F)cc2)cc1,> 500,18.2,9.1,9.1,> 500,3.9,2 to 3.9,4.8,> 500,> 500,2 to 3.9,9.1,> 500,3.9,> 500,4.5,2.3,5.8,9.1,> 500,
Cl.Cl.N=C(N)N/N=C/c1ccc(-c2cccc(/C=N/NC(=N)N)c2)cc1,> 500,9.9,9.9,9.9,> 500,3.9,1,13.9,> 500,> 500,1,9.9,> 500,3.9,> 500,9.9,9.9,5.7,9.9,> 500,
Cl.N#Cc1ccc(N/N=C/c2ccc(-c3ccc(/C=N/NC(=N)N)cc3)cc2)cc1,62.5 to 125,37.3,37.3,37.3,31.3 to 62.5,2 to 3.9,15.6 to 31.3,4.2,500,15.6,7.8,37.3,15.6 to 31.3,15.6,15.6 to 31.3,18.7,37.3,1.9,74.9,31.3,
C/C(=N\NC(=N)N)c1ccc(CCc2ccc(/C(C)=N/NC(=N)N)cc2)cc1.Cl.Cl,> 500,17.3,8.6,69.3,> 500,1,1,2.9,> 500,> 500,1,34.6,> 500,1 to 2,> 500,34.6,17.3,1.8,> 69.3,> 500,fold change (FC) (Staphylococcus aureus [16]): 4 - 16; fold change (FC) (Enterococcus [17]): 16; fold change (FC) (Listeria monocytogenes [18]): 8
C/C(=N\NC(=N)N)c1ccc(-c2ccc(/C(C)=N/NC(=N)N)cc2)cc1.Cl.Cl,62.5,9.2,4.7,9.2,2,> 500,> 500,6.3,125,> 500,> 500,> 73.9,15.6,> 500,> 500,18.4,4.7 to 9.2,1.7,4.7,> 500,
C/C(=N\NC(=N)N)c1ccc2c(c1)Cc1cc(/C(C)=N/NC(=N)N)ccc1-2.Cl.Cl,500,4.6,2.3,2.3,1 to 2,,,2.5,500,3.9,< 0.5,4.6,31.3 to 62.5,1 to 2,500,2.3,2.3 to 4.6,1.8,2.3,7.8,fold change (FC) (Staphylococcus aureus [16]): 1; Activity (Candida albicans [19]): Active; fold change (FC) (Enterococcus [17]): 1; fold change (FC) (Pseudomonas aeruginosa [20]): 1; fold change (FC) (Listeria monocytogenes [18]): 1; fold change (FC) (Candida albicans [21]): 2
Cl.Cl.N=C(N)N/N=C/c1ccc(-c2ccc(/C=N/NC(=N)N)cc2)cc1,> 500,> 79.2,19.7,> 79.2,> 500,2,> 500,6.6,> 500,> 500,1,39.5,> 500,3.9,> 500,19.7,39.5,3,> 79.2,> 500,
Cl.N=C(N)N/N=C/c1ccc(-c2ccc(/C=N/Nc3ccccc3Cl)cc2)cc1,> 500,4.6,4.6,4.6,> 500,,3.9,2.8,> 500,> 500,1 to 2,9.2,> 500,,> 500,4.6,4.6,2.3,9.2,> 500,Activity (Candida albicans [19]): Active; Activity (Enterococcus [22]): Active; Activity (Listeria monocytogenes [23]): Active
C/C(=N\NC(=N)N)c1cccc(/C(C)=N/NC(=N)N)c1.Cl.Cl,> 500,> 90.1,22.5,90.1,500,125,15.6,31.2,> 500,62.5 to 250,250,90.1,> 500,> 500,> 500,> 90.1,> 90.1,33,> 90.1,250,
Cl.N=C(N)N/N=C/c1ccc(-c2ccc(/C=N/Nc3ccccc3Br)cc2)cc1,> 500,8.3,8.3,8.3,> 500,2,3.9,6.7,> 500,> 500,2,8.3,> 500,2,> 500,4.1,4.1,3.4,8.3,> 500,
